Reference: ChEMBL document CHEMBL4368899, “Novel carbohydrate modified berberine derivatives: synthesis and in vitro anti-diabetic investigation” (Medchemcomm, 2019)

Columns and labels:
[1] = Stability of compound in acetonitrile/water at 1:1 ratio at pH 1.5 assessed as compound degradation after 5 hrs by HPLC analysis; format: physicochemical; details: acetonitrile/water 1:1, pH 1.5; read-out: Drug degradation
Outline: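 Remaining compound after 5 h was quantified by HPLC on a C8 column (250 × 4.6 mm, 5 µm). Elution used 50% acetonitrile in 0.05 mol L⁻¹ aqueous KH2PO4 at 1 mL min⁻¹, with detection at 320 nm.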

[2] = Aqueous solubility of compound; format: physicochemical; details: water
[3] = test system: HepG2; assay: Cytotoxicity against human HepG2 cells after 12 hrs by CCK-8 assay; format: cell-based; details: for IC50: Homo sapiens, HepG2, 12 h; for Activity: human, hepg2, 12 h
Outline: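 Cells were cultured in DMEM/10% heat-inactivated FBS with penicillin/streptomycin at 37 °C, 5% CO2, and harvested with trypsin at 80–90% confluence. They were plated at 1×10^5 cells per mL, and medium was refreshed after 12 h. Cells were treated 12 h with 0.2–625 µg mL⁻¹ compound dissolved in 0.5% DMSO–water. CCK-8 was added for 4 h, then A570 read, correcting for compound colour. IC50 is relative to untreated cells as 100%. n = 3.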

[4] = test system: HepG2; assay: Antidiabetic activity in human HepG2 cells assessed as increase in glucose consumption at 5 ug/mL after 48 hrs by glucose oxidase method relative to berberine; format: functional
Outline: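 HepG2 cells were grown in DMEM with 10% heat-inactivated FBS and penicillin/streptomycin. They were seeded at 2×10^5 cells per well and cultured 12 h at 37 °C in 5% CO2. Cells were then exposed to 5.0 µg mL⁻¹ compound for two days. A DMSO solvent control and a blank were run. Glucose was measured by glucose oxidase. Consumption = blank-well glucose minus glucose remaining in treated wells. Means ± SD, n = 8, expressed as % increase over berberine.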

## COc1ccc2cc3[n+](cc2c1OCc1cn([C@H]2O[C@H](CO)[C@@H](O)[C@H](O)[C@@H]2O)nn1)CCc1cc2c(cc1-3)OCO2.[Cl-]
[1]
  degraded at 5 h: 0.3%
[2]
  solubility: 9000 µg/mL
[3]
  IC50: 72.2 µg/mL
  Activity: Dose-dependent effect
[4]
  Activity: 10.81%

## COc1ccc2cc3[n+](cc2c1OCc1cn([C@@H]2O[C@H](CO)[C@@H](O)[C@H]2O)nn1)CCc1cc2c(cc1-3)OCO2.[Cl-]
[3]
  IC50: 44 µg/mL
  Activity: Dose-dependent effect
[4]
  Activity: 14.83%

## COc1ccc2cc3[n+](cc2c1OCc1cn([C@@H]2O[C@H](CO)[C@@H](O)[C@H](O)[C@H]2O)nn1)CCc1cc2c(cc1-3)OCO2.[Cl-]
[3]
  IC50: 62.9 µg/mL
  Activity: Dose-dependent effect
[4]
  Activity: 2.23%

## COc1ccc2cc3[n+](cc2c1OCc1cn([C@@H]2O[C@@H](C)[C@H](O)[C@@H](O)[C@H]2O)nn1)CCc1cc2c(cc1-3)OCO2.[Cl-]
[3]
  IC50: 49.3 µg/mL
  Activity: Dose-dependent effect
[4]
  Activity: -3.6%

## COc1ccc2cc3[n+](cc2c1OCc1cn([C@@H]2O[C@H](CO)[C@H](O)[C@H](O)[C@H]2O)nn1)CCc1cc2c(cc1-3)OCO2.[Cl-]
[3]
  IC50: 59.3 µg/mL
  Activity: Dose-dependent effect
[4]
  Activity: 0.21%

## COc1ccc2cc3[n+](cc2c1OC)CCc1cc2c(cc1-3)OCO2.[Cl-] [BERBERINE CHLORIDE]
[1]
  degraded at 5 h: 1.8%
[2]
  solubility: 1750 µg/mL
[3]
  IC50: 53.9 µg/mL
